Experimental data pooled from the literature.
Each line is one published result; the experiments were not run side by side.
RAF1: RAF proto-oncogene serine/threonine-protein kinase (RAF1, Homo sapiens, UniProt P04049)
RAF1 Y340D/Y341D: RAF proto-oncogene serine/threonine-protein kinase (RAF1, Homo sapiens, UniProt P04049, Y340D/Y341D)

Compound | target | assay | conditions | endpoint | value
O=c1[nH]c2ccccc2n1C1CCN(Cc2ccc(-c3[nH]c4cc5ncnc5cc4nc3-c3ccccc3)cc2)CC1 | RAF1 | cell-free assay | 0.5 µM | remaining signal | 94.7%
Cn1cc(-c2cccc(N3CCc4c(sc5c4CC(C)(C)C5)C3=O)c2CO)cc(Nc2ccncn2)c1=O | RAF1 Y340D/Y341D | enzyme activity, inhibitor | 1 µM | inhibition | 10%
C#Cc1n[nH]c2c(-c3cn([C@@H](C)c4ccccc4)c(=O)[nH]c3=O)cc(F)cc12 | RAF1 Y340D/Y341D | enzyme activity, inhibitor | 0.1 µM | inhibition | 4.4%
Cn1cc(-c2cc(F)cc(N3CCn4c(cc5c4CCCC5)C3=O)c2CO)cc(Nc2ccc(N3CCN(C4COC4)CC3)cn2)c1=O | RAF1 Y340D/Y341D | enzyme activity, inhibitor | 0.1 µM | inhibition | 5%
COc1ncccc1-c1cnn2ccc(N3CCN(C(=O)OC(C)C)CC3)nc12 | RAF1 | binding, competition with immobilised ligand | 1 µM | remaining binding | 60%
Nc1ncc(-c2nc(N3CCOCC3)nc(N3CCOCC3)n2)c(C(F)F)n1 | RAF1 | binding, competition with immobilised ligand | 10 µM | remaining binding | 98%
Cn1cncc1[C@](O)(COc1ccc(C#N)cc1-c1ccc(OC(F)(F)F)cc1)c1ccc(C#N)cc1 | RAF1 | cell-free assay, competition with immobilised ligand | 1 µM | remaining binding | 100%
C#Cc1n[nH]c2c(-c3cn(C(C)c4ccccn4)c(=O)[nH]c3=O)cc(F)cc12 (stereo not shown) | RAF1 Y340D/Y341D | enzyme activity, inhibitor | 1 µM | inhibition | 15.5%
CC(C)(C)c1cc(C=C(C#N)C#N)cc(Br)c1O | RAF1 | enzyme activity, inhibitor | 0.5 µM | remaining activity | 104%
Cc1nn(C)cc1-c1nc2c(N3CCN(Cc4ccc(Cl)cc4)CC3)c(Cl)cnc2[nH]1 | RAF1 | binding, competition with immobilised ligand | 1 µM | remaining binding | 69%
